According to PMC5114172 (Journal of applied toxicology : JAT, 2016):

Legend:
[1] = tested on: Granulocytes; assay: Cell viability, trypan blue exclusion; assay type: cell-based, human; details: for Percent Viable Cells: Granulocytes
[2] = tested on: monocyte-depleted PBMCs; assay: IL-1β secretion assay; assay type: cell-based, human; details: MD-PBMCs
How it was run: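 NK cells, MD-PBMCs, PBMCs or granulocytes (1.5 million/mL) or PBMC+granulocytes (0.75 million/mL each), per donor, exposed 24 h, 48 h or 6 days to 0.05–5 μM test compound diluted from DMSO stock, with DMSO controls. Supernatants kept at −70 °C. IL-1β by sandwich ELISA: HRP detection antibody, acid-stopped substrate, A450 against standards. Detection limit 3 pg/mL; triplicates; ANOVA then t test versus control, p<0.05.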

## CCC[CH2][Sn][CH2]CCC [DBT, Dibutyltin]
[1]; 24 h, 0.05 μM DBT
  Percent Viable Cells: 90±8%
[1]; 24 h, 0.1 μM DBT
  Percent Viable Cells: 92±5%
[1]; 24 h, 0.25 μM DBT
  Percent Viable Cells: 95±3%
[1]; 24 h, 0.5 μM DBT
  Percent Viable Cells: 94±3%
[1]; 24 h, 1 μM DBT
  Percent Viable Cells: 94±2%
[1]; 24 h, 2.5 μM DBT
  Percent Viable Cells: 92±3%
[1]; 24 h, 5 μM DBT
  Percent Viable Cells: 92±2%
[1]; 48 h, 0.05 μM DBT
  Percent Viable Cells: 93±4%
[1]; 48 h, 0.1 μM DBT
  Percent Viable Cells: 95±3%
[1]; 48 h, 0.25 μM DBT
  Percent Viable Cells: 92±5%
[1]; 48 h, 0.5 μM DBT
  Percent Viable Cells: 94±3%
[1]; 48 h, 1 μM DBT
  Percent Viable Cells: 95±2%
[1]; 48 h, 2.5 μM DBT
  Percent Viable Cells: 72±10 %
[1]; 48 h, 5 μM DBT
  Percent Viable Cells: 73±17%
[1]; 6 day, 0.05 μM DBT
  Percent Viable Cells: 51±18%
[1]; 6 day, 0.1 μM DBT
  Percent Viable Cells: 65±22%
[1]; 6 day, 0.25 μM DBT
  Percent Viable Cells: 55±33%
[1]; 6 day, 0.5 μM DBT
  Percent Viable Cells: 50±5%
[1]; 6 day, 1 μM DBT
  Percent Viable Cells: 57±9%
[1]; 6 day, 2.5 μM DBT
  Percent Viable Cells: 34±8 %
[1]; 6 day, 5 μM DBT
  Percent Viable Cells: 35±20%
[1]; granulocytes alone, 24 h, any of the DBT exposures
  effect on viability: not affected
[2]; 24 h, across donors
  average of the maximum fold increase in IL-β secretion: 2.0 fold
[2]; donor F142, 24 h, 0.05 μM DBT
  Interleukin 1 beta secreted: 11284 ± 763 pg/mL
  fold increase in IL-1β secretion: 1.5 fold
[2]; donor F142, 24 h, 50 nM DBT
  fold increase in IL-1β secretion: 1.5 fold
[2]; donor F142, 24 h, 0.1 μM DBT
  Interleukin 1 beta secreted: 12495 ± 3130 pg/mL
[2]; donor F142, 24 h, 100 nM DBT
  fold increase in IL-1β secretion: 1.6 fold
[2]; donor F142, 24 h, 0.25 μM DBT
  Interleukin 1 beta secreted: 4456 ± 561 pg/mL
[2]; donor F142, 24 h, 0.5 μM DBT
  Interleukin 1 beta secreted: 2637 ± 1438 pg/mL
[2]; donor F142, 24 h, 1 μM DBT
  Interleukin 1 beta secreted: 77 ± 24 pg/mL
[2]; donor F142, 48 h, 0.05 μM DBT
  Interleukin 1 beta secreted: 14932 ± 420 pg/mL
[2]; donor F142, 48 h, 0.1 μM DBT
  Interleukin 1 beta secreted: 15275 ± 650 pg/mL
[2]; donor F142, 48 h, 0.25 μM DBT
  Interleukin 1 beta secreted: 6455 ± 123 pg/mL
[2]; donor F142, 48 h, 0.5 μM DBT
  Interleukin 1 beta secreted: 2604 ± 133 pg/mL
[2]; donor F142, 48 h, 1 μM DBT
  Interleukin 1 beta secreted: 851 ± 54 pg/mL
[2]; donor F142, 48 h, 2.5 μM DBT
  Interleukin 1 beta secreted: 6 ± 27 pg/mL
[2]; donor F142, 6 day, 0.05 μM DBT
  Interleukin 1 beta secreted: 2303 ± 313 pg/mL
[2]; donor F142, 6 day, 0.1 μM DBT
  Interleukin 1 beta secreted: 1606 ± 808 pg/mL
[2]; donor F142, 6 day, 0.25 μM DBT
  Interleukin 1 beta secreted: 560 ± 127 pg/mL
[2]; donor F142, 6 day, 0.5 μM DBT
  Interleukin 1 beta secreted: 270 ± 197 pg/mL
[2]; donor F142, 6 day, 1 μM DBT
  Interleukin 1 beta secreted: 90 ± 100 pg/mL
[2]; donor F145, 24 h, 0.05 μM DBT
  Interleukin 1 beta secreted: 3333 ± 164 pg/mL
[2]; donor F145, 24 h, 50 nM DBT
  fold increase in IL-1β secretion: 1.5 fold
[2]; donor F145, 24 h, 0.1 μM DBT
  Interleukin 1 beta secreted: 2390 ± 497 pg/mL
[2]; donor F145, 24 h, 100 nM DBT
  fold increase in IL-1β secretion: no increase
[2]; donor F145, 24 h, 0.25 μM DBT
  Interleukin 1 beta secreted: 700 ± 8 pg/mL
[2]; donor F145, 24 h, 0.5 μM DBT
  Interleukin 1 beta secreted: 47 ± 59 pg/mL
[2]; donor F145, 48 h, 0.05 μM DBT
  Interleukin 1 beta secreted: 780 ± 323 pg/mL
[2]; donor F145, 48 h, 0.1 μM DBT
  Interleukin 1 beta secreted: 2232 ± 1035 pg/mL
[2]; donor F145, 48 h, 0.25 μM DBT
  Interleukin 1 beta secreted: 337 ± 347 pg/mL
[2]; donor F145, 6 day, 0.05 μM DBT
  Interleukin 1 beta secreted: 983 ± 248 pg/mL
[2]; donor F145, 6 day, 0.1 μM DBT
  Interleukin 1 beta secreted: 987 ± 577 pg/mL
[2]; donor F145, 6 day, 0.25 μM DBT
  Interleukin 1 beta secreted: 535 ± 16 pg/mL
[2]; donor F145, 6 day, 0.5 μM DBT
  Interleukin 1 beta secreted: 147 ± 55 pg/mL
[2]; donor F152, 24 h, 0.05 μM DBT
  Interleukin 1 beta secreted: 721 ± 36 pg/mL
[2]; donor F152, 24 h, 0.1 μM DBT
  Interleukin 1 beta secreted: 516 ± 26 pg/mL
[2]; donor F152, 24 h, 0.25 μM DBT
  Interleukin 1 beta secreted: 406 ± 29 pg/mL
[2]; donor F152, 24 h, 0.5 μM DBT
  Interleukin 1 beta secreted: 340 ± 57 pg/mL
[2]; donor F152, 24 h, 1 μM DBT
  Interleukin 1 beta secreted: 224 ± 9 pg/mL
[2]; donor F152, 24 h, 2.5 μM DBT
  Interleukin 1 beta secreted: 83 ± 22 pg/mL
[2]; donor F152, 24 h, 5 μM DBT
  Interleukin 1 beta secreted: 19 ± 12 pg/mL
[2]; donor F152, 48 h, 0.05 μM DBT
  Interleukin 1 beta secreted: 563 ± 54 pg/mL
[2]; donor F152, 48 h, 0.1 μM DBT
  Interleukin 1 beta secreted: 495 ± 72 pg/mL
[2]; donor F152, 48 h, 0.25 μM DBT
  Interleukin 1 beta secreted: 607 ± 71 pg/mL
[2]; donor F152, 48 h, 0.5 μM DBT
  Interleukin 1 beta secreted: 703 ± 34 pg/mL
[2]; donor F152, 48 h, 1 μM DBT
  Interleukin 1 beta secreted: 296 ± 56 pg/mL
[2]; donor F152, 48 h, 2.5 μM DBT
  Interleukin 1 beta secreted: 35 ± 38 pg/mL
[2]; donor F152, 48 h, 5 μM DBT
  Interleukin 1 beta secreted: 86 ± 37 pg/mL
[2]; donor F152, 6 day, 0.05 μM DBT
  Interleukin 1 beta secreted: 81 ± 21 pg/mL
[2]; donor F152, 6 day, 0.1 μM DBT
  Interleukin 1 beta secreted: 71 ± 6 pg/mL
[2]; donor F152, 6 day, 0.25 μM DBT
  Interleukin 1 beta secreted: 118 ± 11 pg/mL
[2]; donor F152, 6 day, 0.5 μM DBT
  Interleukin 1 beta secreted: 161 ± 62 pg/mL
[2]; donor F152, 6 day, 1 μM DBT
  Interleukin 1 beta secreted: 41 ± 7 pg/mL
[2]; donor F152, 6 day, 2.5 μM DBT
  Interleukin 1 beta secreted: 20 ± 18 pg/mL
[2]; donor F152, 6 day, 5 μM DBT
  Interleukin 1 beta secreted: 14 ± 1 pg/mL
[2]; donor F163, 24 h, 0.05 μM DBT
  Interleukin 1 beta secreted: 613 ± 57 pg/mL
[2]; donor F163, 24 h, 0.1 μM DBT
  Interleukin 1 beta secreted: 370 ± 13 pg/mL
[2]; donor F163, 24 h, 0.25 μM DBT
  Interleukin 1 beta secreted: 309 ± 15 pg/mL
[2]; donor F163, 24 h, 0.5 μM DBT
  Interleukin 1 beta secreted: 310 ± 16 pg/mL
[2]; donor F163, 24 h, 1 μM DBT
  Interleukin 1 beta secreted: 130 ± 5 pg/mL
[2]; donor F163, 24 h, 2.5 μM DBT
  Interleukin 1 beta secreted: 70 ± 25 pg/mL
[2]; donor F163, 24 h, 5 μM DBT
  Interleukin 1 beta secreted: 86 ± 44 pg/mL
[2]; donor F163, 48 h, 0.05 μM DBT
  Interleukin 1 beta secreted: 607 ± 86 pg/mL
[2]; donor F163, 48 h, 0.1 μM DBT
  Interleukin 1 beta secreted: 342 ± 34 pg/mL
[2]; donor F163, 48 h, 0.25 μM DBT
  Interleukin 1 beta secreted: 547 ± 68 pg/mL
[2]; donor F163, 48 h, 0.5 μM DBT
  Interleukin 1 beta secreted: 677 ± 378 pg/mL
[2]; donor F163, 48 h, 1 μM DBT
  Interleukin 1 beta secreted: 701 ± 111 pg/mL
[2]; donor F163, 6 day, 0.05 μM DBT
  Interleukin 1 beta secreted: 715 ± 87 pg/mL
[2]; donor F163, 6 day, 0.1 μM DBT
  Interleukin 1 beta secreted: 497 ± 75 pg/mL
[2]; donor F163, 6 day, 0.25 μM DBT
  Interleukin 1 beta secreted: 305 ± 36 pg/mL
[2]; donor F163, 6 day, 0.5 μM DBT
  Interleukin 1 beta secreted: 664 ± 70 pg/mL
[2]; donor F163, 6 day, 1 μM DBT
  Interleukin 1 beta secreted: 175 ± 3 pg/mL
[2]; donor F166, 24 h, 0.05 μM DBT
  Interleukin 1 beta secreted: 6772 ± 386 pg/mL
  fold increase in IL-1β secretion: 3.0 fold
[2]; donor F166, 24 h, 0.1 μM DBT
  Interleukin 1 beta secreted: 5569 ± 527 pg/mL
[2]; donor F166, 24 h, 0.25 μM DBT
  Interleukin 1 beta secreted: 2788 ± 126 pg/mL
[2]; donor F166, 24 h, 0.5 μM DBT
  Interleukin 1 beta secreted: 158 ± 43 pg/mL
[2]; donor F166, 48 h, 0.05 μM DBT
  Interleukin 1 beta secreted: 14662 ± 1044 pg/mL
[2]; donor F166, 48 h, 0.1 μM DBT
  Interleukin 1 beta secreted: 12941 ± 423 pg/mL
[2]; donor F166, 48 h, 0.25 μM DBT
  Interleukin 1 beta secreted: 5307 ± 349 pg/mL
[2]; donor F166, 48 h, 0.5 μM DBT
  Interleukin 1 beta secreted: 924 ± 101 pg/mL
[2]; donor F166, 48 h, 1 μM DBT
  Interleukin 1 beta secreted: 1075 ± 230 pg/mL
[2]; donor F166, 48 h, 2.5 μM DBT
  Interleukin 1 beta secreted: 1981 ± 3260 pg/mL
[2]; donor F166, 6 day, 0.05 μM DBT
  Interleukin 1 beta secreted: 6655 ± 930 pg/mL
[2]; donor F166, 6 day, 0.1 μM DBT
  Interleukin 1 beta secreted: 4959 ± 11 pg/mL
[2]; donor F166, 6 day, 0.25 μM DBT
  Interleukin 1 beta secreted: 2424 ± 95 pg/mL
[2]; donor F166, 6 day, 0.5 μM DBT
  Interleukin 1 beta secreted: 2118 ± 698 pg/mL
[2]; third common donor (F152), 24 h, 50 nM DBT
  fold increase in IL-1β secretion: 2.1 fold
[2]; third common donor (F152), 24 h, 100 nM DBT
  fold increase in IL-1β secretion: 1.4 fold
